Data set [1] has as its system Trypanosoma brucei brucei. The data set can be described thus: Antitrypanosomal activity against bloodstream form of Trypanosoma brucei brucei s427 after 69 hrs by resazurin-based […] analysis. Format: functional, organism-based. Particulars: s427, 69 h. The essentials: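 Bloodstream T. b. brucei s427 was grown in modified HMI9 (56 μM 1-thioglycerol in place of 2-mercaptoethanol) and counted by hemocytometer. Cells (10^4/ml) were added to compound in DMSO and incubated 69 h at 37 °C, 5% CO2. Resazurin (50 μM final) was then added for 4 h more. Fluorescence read at ex 528/em 590 nm.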

A short description of data set [2]: Half life in CD1 mouse plasma at 50 uM by UPLC-MS/MS analysis. Format: ADME, cell-free.
Data set [3] is described as follows: Inhibition of Trypanosoma brucei NMT using [3H]-myristoyl-coA/biotinylated CAP5.5 as substrate after 50 mins by scintillation proximity assay. The method, boiled down: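 TbNMT scintillation proximity assay at 22–23 °C, with test compound dilutions added in DMSO. Reaction: 30 mM Tris pH 7.4, 0.5 mM EDTA, 0.5 mM EGTA, 1.25 mM DTT, 0.1% Triton X-100, 0.125 μM [3H]myristoyl-coA, 0.5 μM biotinylated CAP5.5 peptide, 5 nM enzyme. Enzyme added first, then substrate mix to start; stopped after 50 min with phosphoric acid pH 4.0/MgCl2/SPA beads; scintillation counting.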

Data set [4] can be described thus: Drug metabolism in CD1 mouse plasma assessed as 4-(azepan-1-yl)-3-(4-methoxyphenylsulfonamido)benzoic acid formation at 50 uM incubated for 30 to 180 mins by UPLC-MS/MS analysis. The class given is ADME, cell-free.
Data set [5] is described as follows: Intrinsic clearance in CD1 mouse liver microsomes at 1 uM measured up to 30 mins by UPLC-MS/MS method. Format: ADME, microsome. Particulars: 0.5 h.
For data set [6], the system named is human NMT1 versus Trypanosoma brucei NMT. The data set can be described thus: Selectivity ratio of IC50 for human NMT1 to IC50 for Trypanosoma brucei NMT. The conditions noted are these: read-out: Ratio IC50. Format: toxicity. The method, boiled down:
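Both enzymes assayed by SPA in the same buffer: 0.125 μM [3H]myristoyl-coA, 0.5 μM biotinylated CAP5.5 peptide, 5 nM NMT, 22–23 °C. Reactions stopped at 15 min for HsNMT1 and 50 min for TbNMT. The ratio is HsNMT IC50 divided by TbNMT IC50.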

In a further data set the test system is human NMT. The data set can be described thus: Therapeutic index, ratio of IC50 for human NMT to EC50 for bloodstream form of Trypanosoma brucei brucei s427. The class given is toxicity. The conditions noted are these: read-out: Ratio IC50/EC50.
For data set [7], the target named is T1, Glycylpeptide N-tetradecanoyltransferase 1 (Homo sapiens, UniProt P30419).
T1 sequence (P30419 whole entry): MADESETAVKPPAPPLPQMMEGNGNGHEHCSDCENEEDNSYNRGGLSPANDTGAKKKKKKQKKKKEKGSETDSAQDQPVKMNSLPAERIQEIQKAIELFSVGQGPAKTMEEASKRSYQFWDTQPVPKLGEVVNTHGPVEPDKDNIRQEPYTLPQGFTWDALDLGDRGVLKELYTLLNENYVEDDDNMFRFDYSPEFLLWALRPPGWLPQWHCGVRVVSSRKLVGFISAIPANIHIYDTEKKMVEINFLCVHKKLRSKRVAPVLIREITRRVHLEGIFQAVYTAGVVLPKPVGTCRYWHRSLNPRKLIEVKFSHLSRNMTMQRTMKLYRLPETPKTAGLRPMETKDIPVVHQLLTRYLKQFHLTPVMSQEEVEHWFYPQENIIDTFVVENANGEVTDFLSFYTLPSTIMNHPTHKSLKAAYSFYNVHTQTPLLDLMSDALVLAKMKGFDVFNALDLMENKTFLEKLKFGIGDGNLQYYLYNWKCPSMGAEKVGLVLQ
The data set can be described thus: Inhibition of human NMT1 using [3H]-myristoyl-coA/biotinylated CAP5.5 as substrate after 15 mins by scintillation proximity assay.

Data set [8] can be described thus: Ratio of drug level in NMRI mouse brain to plasma at 0.5 mg/kg, iv after 5 to 30 mins by UPLC/MS/MS analysis. The conditions noted are these: brain and plasma.
For data set [9], the target named is Voltage-gated inwardly rectifying potassium channel KCNH2 (Homo sapiens, UniProt Q12809). The experiment in a line: Inhibition of human ERG by patch clamp assay.
The nature of data set [10]: Fraction unbound in CD1 mouse plasma at 10 ug/ml after 5 hrs by UPLC-MS/MS analysis.
Data set [11] concerns Trypanosoma brucei brucei. The data set can be described thus: Antitrypanosomal activity against Trypanosoma brucei brucei GVR35 trypomastigotes infected in NMRI mouse assessed as reduction in parasitaemia level at 50 to 200 mg/kg, po administered twice daily for 5 days starting from day 21 post infection. Format: functional, organism-based.
In data set [12] the test system is Trypanosoma brucei brucei. The experiment in a line: Antitrypanosomal activity against Trypanosoma brucei brucei s427 trypomastigotes infected in NMRI mouse at 0.3 to 3 mg/kg, po administered twice daily for 4 days starting from day 3 post infection. Format: functional, organism-based. The method, boiled down:
(§1)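 Stage 1 HAT model: female NMRI mice infected with T. brucei s427. Compound given orally twice a day for 4 days, starting day 3 postinfection. Outcome scored as cure versus relapse.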

A short description of data set [13]: Toxicity in NMRI mouse administered orally for twice per day for 3 days. The class given is organism-based. Particulars: in vivo, po.
Data set [14] deals with Trypanosoma brucei brucei. The data set can be described thus: Antitrypanosomal activity against Trypanosoma brucei brucei s427 trypomastigotes infected in NMRI mouse at 10 mg/kg, po administered twice daily for 4 days starting from day 3 post infection. Format: functional, organism-based. The essentials:
as §1

A short description of data set [15]: AUC (0 to 8 hrs) in NMRI mouse at 50 mg/kg, po administered via gavage by UPLC/MS/MS analysis. Format: ADME, organism-based. Further details: dose 50 mg/kg, time < 8 hr, route oral. The conditions noted are these: in vivo.
The test system of data set [16] is Trypanosoma brucei brucei. The data set can be described thus: Antitrypanosomal activity against Trypanosoma brucei brucei GVR35 trypomastigotes infected in CF1 mdr1a deficient mouse assessed as reduction in parasitaemia level at 50 mg/kg, po administered twice daily for 5 days starting from day 21 post infection. The class given is functional, organism-based. The method, boiled down: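 Stage 2 HAT model using CF-1 mdr1a-deficient mice infected with T. b. brucei GVR35. Compound given orally twice daily for 5 days from day 21 postinfection. Comparator arms: Berenil or melarsoprol given intraperitoneally once daily.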

A short description of data set [17]: Cmax in NMRI mouse at 50 mg/kg, po administered via gavage by UPLC/MS/MS analysis. The class given is ADME, organism-based. The arrangement: dose 50 mg/kg, route oral. Particulars: in vivo.
Data set [18] can be described thus: Tmax in NMRI mouse at 50 mg/kg, po administered via gavage by UPLC/MS/MS analysis. Format: ADME, organism-based. The conditions noted are these: in vivo.

The source made the active and inactive calls. The rule behind the calls is not given here.

Voltage-gated inwardly rectifying potassium channel KCNH2, sequence (Q12809 whole entry): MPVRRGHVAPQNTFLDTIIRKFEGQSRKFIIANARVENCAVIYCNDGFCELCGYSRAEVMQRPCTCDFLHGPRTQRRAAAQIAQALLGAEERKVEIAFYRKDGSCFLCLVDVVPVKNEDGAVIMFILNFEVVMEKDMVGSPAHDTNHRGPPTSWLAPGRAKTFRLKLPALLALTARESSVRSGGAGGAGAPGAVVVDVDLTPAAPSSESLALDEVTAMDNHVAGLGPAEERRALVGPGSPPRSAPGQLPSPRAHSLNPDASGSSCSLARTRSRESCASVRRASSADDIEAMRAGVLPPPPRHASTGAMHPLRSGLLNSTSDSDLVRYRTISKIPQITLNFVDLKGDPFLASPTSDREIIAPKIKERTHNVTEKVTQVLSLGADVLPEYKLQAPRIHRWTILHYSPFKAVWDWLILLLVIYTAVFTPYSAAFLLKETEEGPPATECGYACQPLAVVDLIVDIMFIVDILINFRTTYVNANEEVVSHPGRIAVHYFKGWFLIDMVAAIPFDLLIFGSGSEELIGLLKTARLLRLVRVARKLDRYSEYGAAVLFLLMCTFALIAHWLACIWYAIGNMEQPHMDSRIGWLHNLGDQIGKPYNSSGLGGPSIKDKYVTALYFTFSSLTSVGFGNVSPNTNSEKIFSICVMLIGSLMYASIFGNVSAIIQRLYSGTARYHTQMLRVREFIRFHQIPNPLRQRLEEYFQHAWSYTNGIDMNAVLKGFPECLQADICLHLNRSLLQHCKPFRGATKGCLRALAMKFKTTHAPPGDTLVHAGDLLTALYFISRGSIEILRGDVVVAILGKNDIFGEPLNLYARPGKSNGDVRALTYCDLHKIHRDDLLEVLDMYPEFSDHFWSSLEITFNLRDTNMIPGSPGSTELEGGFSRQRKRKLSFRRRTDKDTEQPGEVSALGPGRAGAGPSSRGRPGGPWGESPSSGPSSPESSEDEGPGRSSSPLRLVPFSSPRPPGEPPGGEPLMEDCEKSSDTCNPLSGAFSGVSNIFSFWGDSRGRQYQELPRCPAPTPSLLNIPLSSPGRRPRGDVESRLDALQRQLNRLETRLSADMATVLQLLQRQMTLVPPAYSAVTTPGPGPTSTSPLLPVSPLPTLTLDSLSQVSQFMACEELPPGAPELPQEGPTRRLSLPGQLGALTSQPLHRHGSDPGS

In the case of `COC(=O)c1ccc(N2CCCCCC2)c(NS(=O)(=O)c2ccc(CCCCC3CCN(C)CC3)cc2)c1`, the EC50 in data set [1] came to 0.02 µM. The compound further registered a half-life at 50 µM in [2] of under 0.25 h. Also, the half-inhibitory concentration (IC50) in data set [3] was 0.006 µM. Moreover, in data set [4], the Drug metabolism entry is given as “Metabolite_Detected”.
As for `O=S(=O)(Nc1c(C2CCCCC2)ccc2ncccc12)c1ccc(Br)cc1`, the response in data set [1] was half-maximal at 39 µM (EC50). Also, the CLH in data set [5] turned out to be 38 mL/min/g. Moreover, the selectivity ratio in data set [6] was over 1.6; in the data set on human NMT it was over 2.6. Also, the IC50 in data set [3] was 63 µM; in data set [7] it was over 100 µM.
With `CC(C)Cc1ccc2nn(C)cc2c1N(C(F)F)S(=O)(=O)c1ccc(CCCCC2CCN(C)CC2)cc1`, in data set [5], the CLH came out at 2.3 mL/min/g. In addition, the partition ratio (Kp) in data set [8] came to 1.9.
In turn, `CC(C)Cc1ccc2ncccc2c1NS(=O)(=O)c1ccc(CCCO[C@@H]2C[C@H]3CC[C@@H](C2)N3C)cc1` returned an EC50 in data set [1] of 0.091 µM. For the same compound, the CLH in data set [5] worked out at 1.5 mL/min/g. Moreover, the IC50 in data set [9] is 1.6 µM; in [3] it was 0.007 µM. In data set [10], this compound displayed a fraction unbound at 5 h, 10 ug/ml of 0.18.
In the case of `CC(C)Cc1ccc2nn(C)cc2c1NS(=O)(=O)c1ccc(CCCOC[C@@H]2CCCN2C)cc1`, in [1], the concentration for a half-maximal effect (EC50) stood at 0.031 µM. The same compound returned a CLH in data set [5] of 3.7 mL/min/g. Besides, the IC50 in data set [9] was 3 µM; in data set [3], under 0.005 µM.
For the compound `CC(C)Cc1ccc2ncccc2c1NS(=O)(=O)c1ccc(CCCN2CCN3CCC[C@@H]3C2)cc1`, it took 0.04 µM to reach a half-maximal effect in data set [1] (EC50). Also, the CLH in data set [5] was found to be 6.2 mL/min/g. In addition, the IC50 was 1.3 µM in data set [9] and under 0.005 µM in data set [3]. In [10], this compound had a fraction unbound at 5 h, 10 ug/ml of 0.17.
For the compound `CC(C)Cc1ccc2nn(C)cc2c1NS(=O)(=O)c1ccc(CCCCC2CCN(C)CC2)cc1`, the outcome in data set [11] and in data set [12] was inactive. The compound also yielded an EC50 in data set [1] of 0.005 µM. For the same compound, the CLH in data set [5] was found to be 2.9 mL/min/g. Also, the MTD at 72 h in [13] was over 300 mg/kg. Moreover, the outcome in data set [14] and in data set [16] was Active. This compound gave an area under the curve AUC(0-t) at 8 h in data set [15] of 48300 ng·h/mL. The IC50 in [9] is 3.7 µM; in data set [3] it was under 0.005 µM. This compound also had a Cmax in [17] of 11000 ng/mL. For the same compound, in data set [18], the Tmax stood at 1 h. The compound also yielded a fraction unbound at 5 h, 10 ug/ml in data set [10] of 0.062.
With `Cn1cc2c(NS(=O)(=O)c3ccc(Br)cc3)c(C3CCCCC3)ccc2n1`, the response in data set [1] was half-maximal at 32 µM (EC50). The values for the selectivity ratio (in data set [6]; in the data set with human NMT) were over 5.9 and over 3.1, respectively. Besides, the values for the IC50 in [3] and in [7] were 17 µM and over 100 µM, respectively.
Turning to `CC(C)Cc1ccc2ncccc2c1NS(=O)(=O)c1ccc(CCCCN2CCCN(C)CC2)cc1`, the response in data set [1] was half-maximal at 0.059 µM (EC50). The CLH in [5] stood at 1.8 mL/min/g. This compound also had a fraction unbound at 5 h, 10 ug/ml in data set [10] of 0.093. The concentration for half-maximal inhibition (IC50) in [3] is 0.006 µM.
With `O=S(=O)(Nc1c(CC2CCCCC2)ccc2ncccc12)c1ccc(Br)cc1`, in data set [1], the EC50 amounted to 23 µM. The compound further yielded a CLH in [5] of 33 mL/min/g. For the same compound, the selectivity ratio in [6] is over 71; in the data set with human NMT it was over 4.3. Moreover, the results for the concentration for half-maximal inhibition (IC50) in [3] and in data set [7] were 1.4 µM and over 100 µM, respectively.
For the compound `CC(C)Cc1ccc2nn(C)cc2c1NS(=O)(=O)c1ccc(CCCO[C@@H]2C[C@H]3CC[C@@H](C2)N3C)cc1`, the EC50 in [1] was 0.039 µM. The compound also registered a CLH in data set [5] of 1.4 mL/min/g. In addition, the half-inhibitory concentration (IC50) in [9] was 3.3 µM; in data set [3] it was 0.005 µM.
`O=S(=O)(Nc1c(N2CCCC2)ccc2ncccc12)c1ccc(Br)cc1` displayed an EC50 in [1] of 11 µM. The CLH in data set [5] came out at 27 mL/min/g. The selectivity ratio amounted to 5.5 in data set [6] and 3.7 with human NMT. In addition, the half-maximal inhibitory concentration (IC50) in data set [3] is 7.5 µM; in [7], 41 µM.
For `COC(=O)c1ccc(N2CCCCCC2)c(NS(=O)(=O)c2ccc(OC)cc2)c1`, the EC50 in data set [1] came to 12 µM. Moreover, the selectivity ratio is over 100 in data set [6] and 8.3 with human NMT. Further, the half-maximal inhibitory concentration (IC50) in [3] is 1 µM; in data set [7], over 100 µM.
`CC(C)Cc1ccc2nn(C)cc2c1NS(=O)(=O)c1ccc(CCCOC[C@H]2COCCN2C)cc1`: the EC50 in data set [1] came to 0.22 µM. Also, the CLH in [5] turned out to be 20 mL/min/g. Besides, the IC50 came out at 3.1 µM in data set [9] and 0.007 µM in data set [3].
Compound `Cn1cc2c(NS(=O)(=O)c3ccc(Br)cc3)c(N3CCCC3)ccc2n1` showed an EC50 in data set [1] of 24 µM. In data set [5], this compound showed a CLH of 33 mL/min/g. For the same compound, the selectivity ratio in data set [6] was over 3.7; with human NMT, over 4.1. The 50% inhibitory concentration (IC50) was 27 µM in data set [3] and over 100 µM in data set [7].

(Values after ChEMBL document CHEMBL4229565 (J Med Chem, 2018).)
